From ChEMBL document CHEMBL1221317, “S-benzylisothiourea derivatives as small-molecule inhibitors of indoleamine-2,3-dioxygenase” (Bioorg Med Chem Lett, 2010)
Calls of active or inactive are those of the source. The rule behind the calls is not given here.

How the values were obtained:
[1] = target: T1, Indoleamine 2,3-dioxygenase 1 (Homo sapiens, UniProt P14902); assay: Inhibition of indoleamine-2,3-dioxygenase in human A431 cells assessed as inhibition of IFN-gamma-stimulated kynurenine production; assay type: cell-based, A-431
Procedure, shortened: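 A431 cells (2.0 × 10⁵ cells/mL) were seeded and grown overnight. Serial DMSO dilutions of compound were added and incubated for 24 h more. Then 7% (v/v) aqueous trichloroacetic acid and 2% (w/v) p-dimethylaminobenzaldehyde in acetic acid (2:5) were added, and the kynurenine-derived yellow colour was read at 460 nm.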
Target sequence in this assay (P14902 whole entry): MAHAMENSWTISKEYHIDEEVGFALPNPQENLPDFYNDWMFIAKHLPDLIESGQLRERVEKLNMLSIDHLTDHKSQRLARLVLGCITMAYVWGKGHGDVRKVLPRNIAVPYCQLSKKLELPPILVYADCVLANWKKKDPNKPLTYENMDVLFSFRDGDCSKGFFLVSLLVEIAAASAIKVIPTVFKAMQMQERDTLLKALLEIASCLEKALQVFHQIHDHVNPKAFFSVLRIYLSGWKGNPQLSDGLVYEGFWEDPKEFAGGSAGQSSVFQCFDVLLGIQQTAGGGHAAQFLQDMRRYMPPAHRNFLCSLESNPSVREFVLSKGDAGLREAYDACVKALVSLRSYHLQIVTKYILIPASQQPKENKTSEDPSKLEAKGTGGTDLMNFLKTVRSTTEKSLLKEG

[2] = target: T1, Indoleamine 2,3-dioxygenase 1; assay: Inhibition of indoleamine-2,3-dioxygenase
Procedure, shortened: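 Recombinant IDO, in 50 mM potassium phosphate buffer (pH 6.5) with 20 mM neutralized ascorbic acid, catalase, methylene blue and L-Trp. Incubated at 37 °C for 60 min, then stopped with 30% (w/v) trichloroacetic acid and heated at 50 °C for 15 min. After centrifugation, the supernatant was mixed with 2% (w/v) p-dimethylaminobenzaldehyde in acetic acid to detect kynurenine colorimetrically.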
Target sequence in this assay (P14902 whole entry): as above

[3] = target: T1, Indoleamine 2,3-dioxygenase 1; assay: Inhibition of indoleamine-2,3-dioxygenase in human A431 cells assessed as inhibition of IFN-gamma-stimulated kynurenine production at 10 uM; assay type: cell-based; details: A-431
Procedure, shortened: (§1)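 A431 cells were precultured for 24 h, given fresh medium, and treated with compound with or without IFN-γ (5 ng/ml). Culture media and cell extracts were then collected. IDO and α-tubulin in the lysates were detected by western blot, and kynurenine concentration was measured in the culture medium.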
Target sequence in this assay (P14902 whole entry, looked up): as the sequence (P14902 whole entry) above

A-431 = assay: Inhibition of indoleamine-2,3-dioxygenase expression in human A431 cells at 10 uM; assay type: functional, cell-based; procedure, shortened: as §1

Row | SMILES | IC50 [1] | IC50 [2] | inhibition [3] | inhibition (A-431)
1 | NC(=S)Nc1ccc(Cl)cc1 | > 20 µM | > 100 µM | – | –
2 | N=C(N)SCc1ccc(C(=O)O)cc1 | > 20 µM | > 100 µM | – | –
3 | N=C(N)SCc1ccc(Cl)cc1Cl | 1.1 µM | 0.4 µM | – | –
4 | SCc1ccccc1Cl | 15 µM | 1.2 µM | – | –
5 | CC(C)(C)c1ccc(CSC(=N)N)cc1 | > 20 µM | > 100 µM | – | –
6 | N=C(N)SCc1cccc(Cl)c1 | 1.4 µM | 4.6 µM | – | –
7 | N=C(N)SCc1ccc(C(F)(F)F)cc1 | 1.2 µM | 2.6 µM | – | –
8 | NC(=S)NCCc1ccc(Cl)cc1 | > 20 µM | 100 µM | – | –
9 | N=C(N)SCCc1ccc(Cl)cc1 | > 20 µM | 57 µM | – | –
10 | CS(=O)(=O)c1ccc(CSC(=N)N)cc1 | > 10 µM | > 100 µM | – | –
11 | N=C(N)SCc1ccccc1 | > 10 µM | 61 µM | – | –
12 | Sc1ccc(Cl)cc1 | > 20 µM | 1.9 µM | – | –
13 | CSC(=N)Nc1ccc(Cl)cc1 | > 20 µM | > 100 µM | – | –
14 | SCc1ccc(Cl)cc1Cl | 4.6 µM | 3.5 µM | – | –
15 | N=C(N)SCc1ccc(C(=O)c2ccccc2)cc1 | > 20 µM | > 100 µM | – | –
16 | C/N=C(\NC)SCc1ccc(Cl)cc1 | > 20 µM | 21 µM | – | –
17 | N=C(N)SCc1ccc([N+](=O)[O-])cc1 | 2.2 µM | 11 µM | – | –
18 | N=C(N)SCc1ccc(F)cc1 | 2 µM | 13 µM | – | –
19 | Cc1ccc(CS)cc1 | 6.5 µM | 1.3 µM | – | –
20 | O=S(O)c1ccc(Cl)cc1 | > 20 µM | > 100 µM | – | –
21 | CCc1ccc(CSC(=N)N)cc1 | 2.5 µM | 16 µM | – | –

Row | SMILES | IC50 [1] | IC50 [2] | inhibition [3] | inhibition (A-431)
22 | CC(C)c1ccc(CSC(=N)N)cc1 | > 20 µM | > 100 µM | – | –
23 | OCc1ccc(Cl)cc1 | > 20 µM | > 100 µM | – | –
24 | CSC(=N)NCCc1ccc(Cl)cc1 | > 20 µM | > 100 µM | – | –
25 | N=C(N)SCc1ccc(Cl)cc1 | 0.6 µM | 2.2 µM | Active | inactive
26 | N#Cc1ccc(CSC(=N)N)cc1 | 2.6 µM | 19 µM | – | –
27 | NCc1ccc(Cl)cc1 | > 20 µM | > 100 µM | – | –
28 | COc1ccc(CSC(=N)N)cc1 | 10 µM | 52 µM | – | –
29 | N=C(N)SCc1ccccc1Cl | 4.8 µM | 10 µM | – | –
30 | SCc1ccc(Cl)c(Cl)c1 | 1.1 µM | 0.1 µM | – | –
31 | O=S(=O)(O)c1ccc(Cl)cc1 | > 20 µM | > 100 µM | – | –
32 | N=C(N)SCCc1cccc(Cl)c1 | > 20 µM | > 100 µM | – | –
33 | N=C(N)SCc1ccc(Cl)c(Cl)c1 | 7.3 µM | 17 µM | – | –
34 | N=C(N)SCc1ccc(Br)cc1 | 0.8 µM | 1.3 µM | – | –
35 | Fc1ccc(CS)cc1 | 1.9 µM | 1.8 µM | – | –
36 | SCc1ccc(Cl)cc1 | 1.1 µM | 3.2 µM | – | –
37 | NCCc1ccc(Cl)cc1 | > 20 µM | > 100 µM | – | –
38 | COc1ccc(CS)cc1 | 9.4 µM | 1.4 µM | – | –
39 | N=C(N)SCCc1ccccc1Cl | > 20 µM | > 100 µM | – | –
40 | SCc1ccccc1 [BENZENEMETHANETHIOL] | 13 µM | 1.7 µM | – | –
41 | NC(=O)NCc1ccc(Cl)cc1 | > 20 µM | > 100 µM | – | –
42 | Cc1ccc(CSC(=N)N)cc1 | 6.8 µM | 30 µM | – | –
